The text below walks through data of ChEMBL document CHEMBL1649155, “Antimicrobial activity of curcumin against Helicobacter pylori isolates from India and during infections in mice” (2009).

Converted amounts (≈) assume the structure as drawn. The source made the active and inactive calls. The rule behind the calls is not given here.

The test system of assay [1] is Helicobacter pylori. The experiment in a line: Antimicrobial activity against Helicobacter pylori ATCC 43504 by agar dilution method. It is filed as functional. The essentials:
(§1)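 Agar dilution on BHI agar with 5% horse serum. Isolates were grown 3 days under microaerophilic conditions and restreaked for 24 h. Cells were suspended in PBS to OD600 0.1, and 10 μl was spotted onto agar with curcumin at final 50–5 μg/ml (DMSO stock). Plain and DMSO-containing agar served as growth controls. Plates ran 5 days at 37°C microaerophilic. MIC is the lowest concentration with no visible growth.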
On the technique in general: Agar dilution tests growth on a series of plates holding different concentrations.

Assay [2] relates to Helicobacter pylori. Briefly: Antimicrobial activity against Helicobacter pylori clinical isolate by agar dilution method. It is filed as functional. The essentials: as §1
Assay [3] is described as follows: Antimicrobial activity against Helicobacter pylori 26695 by agar dilution method. It is filed as functional.
Assay [4] concerns Helicobacter pylori. Briefly: Antimicrobial activity against Helicobacter pylori PG139 by agar dilution method. The assay is classed as functional. Put shortly:
as §1

The subject of assay [5] is Helicobacter pylori. The experiment in a line: Antimicrobial activity against Helicobacter pylori SS1 infected in C57BL/6 mouse assessed as decreased bacterial gene vacA expression at 25 mg/kg, po administered 2 weeks post infection for 7 days measured after 1 week by PCR. The assay is classed as functional, organism-based. On the set-up: dose 25 mg/kg.
Assay [6] concerns Helicobacter pylori. Briefly: Antimicrobial activity against Helicobacter pylori L1675 by agar dilution method. The assay is classed as functional. The essentials: as §1
Assay [7] concerns Helicobacter pylori. The experiment in a line: Antimicrobial activity against Helicobacter pylori SS1 infected in C57BL/6 mouse assessed as restoration of epithelial layer of gastric tissue at 25 mg/kg, po administered 2 weeks post infection for 7 days measured after 1 week. Set-up: dose 25 mg/kg. The conditions noted are these: Stomach. It is filed as functional, organism-based. The essentials:
(§2)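 C57BL/6 mice were inoculated intragastrically with SS1, with PBS controls. Two weeks after the final inoculation, curcumin 25 mg/kg was fed orally for 7 consecutive days before sacrifice. Body and pyloric stomach tissue was formalin-fixed and paraffin-embedded, and 5 μm sections were stained with hematoxylin and eosin and examined at ×10 and ×20.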

Assay [8] has as its system Helicobacter pylori. Briefly: Antimicrobial activity against Helicobacter pylori PG156 by agar dilution method. The assay is classed as functional. Put shortly:
as §1

Assay [9] deals with Helicobacter pylori. The experiment in a line: Antimicrobial activity against Helicobacter pylori SS1 infected in C57BL/6 mouse assessed as inhibition of inflammatory cell infiltration at 25 mg/kg, po administered 2 weeks post infection for 7 days measured after 1 week. The assay is classed as functional, organism-based. Set-up: dose 25 mg/kg. The essentials:
as §2

Assay [10] concerns Helicobacter pylori. The experiment in a line: Antimicrobial activity against Helicobacter pylori SS1 infected in C57BL/6 mouse assessed as decrease in glandular atrophy at 25 mg/kg, po administered 2 weeks post infection for 7 days measured after 1 week. The assay is classed as functional, organism-based. On the set-up: dose 25 mg/kg. The essentials: as §2
In assay [11] the test system is Helicobacter pylori. The experiment in a line: Antimicrobial activity against Helicobacter pylori SS1 infected in C57BL/6 mouse assessed as inhibition of disruption in submucosal and muscularis mucosal layer of gastric tissue at 25 mg/kg, po administered 2 weeks post infection for 7 days measured after 1 week. It is filed as functional, organism-based. On the set-up: dose 25 mg/kg. The conditions noted are these: Stomach. The essentials:
as §2

Assay [12] relates to Helicobacter pylori. The experiment in a line: Antimicrobial activity against Helicobacter pylori AM1 infected in C57BL/6 mouse assessed as decreased bacterial gene vacA expression at 25 mg/kg, po administered 2 weeks post infection for 7 days measured after 1 week by PCR. Set-up: dose 25 mg/kg. The assay is classed as functional, organism-based.
Assay [13] has as its system Helicobacter pylori. The experiment in a line: Antimicrobial activity against Helicobacter pylori PG233 by agar dilution method. The assay is classed as functional. The essentials:
as §1

Take `CC1(C)S[C@@H]2[C@H](NC(=O)[C@H](N)c3ccc(O)cc3)C(=O)N2[C@H]1C(=O)O` [AMOXICILLIN]: the minimal inhibitory concentration (MIC) in assay [1] and in assay [2] was 0.03 µg/mL (≈ 0.0821 µM) each time.

Take `CC[C@H]1OC(=O)[C@H](C)[C@@H](O[C@H]2C[C@@](C)(OC)[C@@H](O)[C@H](C)O2)[C@H](C)[C@@H](O[C@@H]2O[C@H](C)C[C@H](N(C)C)[C@H]2O)[C@](C)(OC)C[C@@H](C)C(=O)[C@H](C)[C@@H](O)[C@]1(C)O` [CLARITHROMYCIN]: the MIC in assay [1] and in assay [2] was 0.02 µg/mL (≈ 0.0267 µM) throughout.

As to `COc1cc(/C=C/C(=O)CC(=O)/C=C/c2ccc(O)c(OC)c2)ccc1O` [CURCUMIN], the MIC (in general, the lowest concentration found to suppress growth) was determined as 20 µg/mL (≈ 54.3 µM) in [3]; 5 µg/mL (≈ 13.6 µM) in assay [4]; 50 µg/mL (≈ 136 µM) in assay [6]; 30 µg/mL (≈ 81.4 µM) in assay [8]; 15 µg/mL (≈ 40.7 µM) in assay [1]; 5 µg/mL (≈ 13.6 µM) in [2]. This molecule displayed a minimum inhibitory concentration (MIC) in assay [13] of 5 µg/mL (≈ 13.6 µM). For the same molecule, the outcome in assay [5], in assay [7], in assay [9], in assay [10], in [11] and in assay [12] was Active.
